Sampled rows, rich in hits. Any-hit rate of the full collection: about 3.1%.
OX1R antag-1 = blocks the human orexin 1 receptor. O43613. CHO/OX1R cells, Fluo-8 calcium fluorescence, orexin A. inhibition, % at 5 µM. actives 0.43% (n = 330,000);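 active = inhibition above its plate's threshold, mean inhibition of all tested compounds on the plate plus 3 SD, cut at about 37% in these data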;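 note: 0% = orexin A challenge wells and 100% = SB-334867-A antagonist wells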
CHO parental Ca = signal in parental CHO cells, OX1R antagonist counter-screen; parental CHO-K1, ATP-induced calcium, Fluo-8 fluorescence; inhibition, % at 5.6 µM; actives 0.63% (n = 330,000); AID 463079;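 active = inhibition above that plate's mean sample inhibition plus 3 SD, cut at about 26% in these data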;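 note: 0% = ATP-challenged DMSO wells and 100% = DMSO wells without ATP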
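Assay system: untransfected parental CHO cell line. Also added: ATP agonist challenge. Dosing: one dose, 5.6 µM nominal. Measured by: Fluo-8 fluorescence. Read-out: % inhibition. Benchmarks: ATP wells versus no-ATP DMSO wells. Repeats: no replicates.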
OX1R antag-2 = antagonists of human orexin 1 receptor (OX1R). AID 485270. actives 1.8% (n = 330,000). O43613. OX1R-expressing cells, FRET antagonist read-out. inhibition, % at 6.6 µM; in the data active = inhibition mostly above about 38%, no sharp cut-off; inactive = mostly below about 40%;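 note: 0% = agonist challenge alone and 100% = reference antagonist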
GalR3 antag = human GalR3 antagonism; actives 0.44% (n = 360,000); O60755; HEK293 GalR3-CNG cAMP membrane potential fluorescence; galR3 body fused to GalR1 C-terminus; AID 651719; inhibition, % at 3 µM;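 active = inhibition above the screen-wide average plus 3 SD, cut at about 13% in these data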;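 note: forskolin and galanin both at EC90 stimulate the cells; cAMP rise reported by CNG channel membrane potential dye signal; 0% = forskolin plus galanin with DMSO and 100% = forskolin alone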
Target sequence (O60755 1-299 limits assumed): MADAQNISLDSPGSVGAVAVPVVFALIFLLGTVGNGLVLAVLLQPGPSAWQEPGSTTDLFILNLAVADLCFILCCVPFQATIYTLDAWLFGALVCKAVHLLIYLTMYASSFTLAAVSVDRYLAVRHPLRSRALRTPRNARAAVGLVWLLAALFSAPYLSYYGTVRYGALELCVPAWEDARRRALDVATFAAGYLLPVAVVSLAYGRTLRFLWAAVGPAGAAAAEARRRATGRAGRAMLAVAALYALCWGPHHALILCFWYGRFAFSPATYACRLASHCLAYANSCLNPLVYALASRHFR
GPR7 antagonist = antagonists of human GPR7 (neuropeptides B/W receptor 1); P48145; GPR7-expressing cells, fluorescence antagonist assay; inhibition, % at 4.4 µM; actives 1.1% (n = 290,000); in the data active = inhibition above about 16%, passing the limit was not always enough;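 note: cells stimulated with the agonist NPW; 0% = agonist with vehicle and 100% = vehicle without agonist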
Target sequence (P48145 whole entry, looked up): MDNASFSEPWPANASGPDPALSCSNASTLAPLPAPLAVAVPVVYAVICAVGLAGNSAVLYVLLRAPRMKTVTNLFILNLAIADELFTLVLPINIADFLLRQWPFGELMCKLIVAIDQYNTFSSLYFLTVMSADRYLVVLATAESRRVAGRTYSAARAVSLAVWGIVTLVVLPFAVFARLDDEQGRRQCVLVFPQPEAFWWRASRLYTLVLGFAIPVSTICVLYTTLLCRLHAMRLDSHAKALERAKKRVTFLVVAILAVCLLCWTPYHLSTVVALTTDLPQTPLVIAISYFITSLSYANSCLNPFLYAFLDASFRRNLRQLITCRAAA
GPR7 antag cf = confirmation of human GPR7 antagonists. shares compounds with GPR7 antagonist. GPR7-expressing cells, calcium fluorescence antagonist mode. inhibition, % at 4.4 µM. actives 52% (n = 2,400). AID 1952; in the data active = inhibition above about 24%;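 note: stimulated with the GPR7 agonist NPW; 0% = agonist plus vehicle and 100% = vehicle alone without agonist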
MCHR1 antagonist = antagonizes human MCHR1, a GPR7 antagonist counter-screen; shares compounds with GPR7 antagonist; MCHR1-expressing cells, fluorescence antagonist assay; inhibition, % at 4.4 µM; actives 62% (n = 2,400); AID 2148; in the data active = inhibition above about 22%;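 note: 0% = vehicle with agonist and 100% = vehicle without agonist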
An asterisk follows results filed as active; . = no result shown.

SMILES	OX1R antag-1	CHO parental Ca	OX1R antag-2	GalR3 antag	GPR7 antagonist	GPR7 antag cf	MCHR1 antagonist
CCN(CC)C(=O)C1=C(C)N(CCC2=CCCCC2)C(=O)C(CC(=O)NCCCN(C)C)C1 (configuration not stated)	.	.	.	-3.4	.	.	.
COc1ccc([C@@H]2C[C@H]3[C@@H](CN2S(=O)(=O)c2ccccc2)C(=O)C[C@@H](c2ccccc2F)N3S(=O)(=O)c2ccc(C)cc2)cc1	.	.	.	-4.8	.	.	.
CCC(C)(C(=O)NC1CCCCC1)N(Cc1ccco1)C(=O)Cc1cccs1 (configuration not stated)	-14.9	-19.4	20.3	-5.1	40.5*	49.7*	27.3*
CN(CC(=O)Nc1ccc(F)c(F)c1)S(=O)(=O)c1cccs1	-20.8	3.4	3.6	-0.2	-10.5	.	.
CC(=O)Nc1cccc(-c2cc(N3CCN(CCO)CC3)n3nccc3n2)c1	.	.	.	-3.7	.	.	.
CCCC(=O)Nc1nc2c(C)c(Cl)ccc2s1	-2.2	8.6	26.6	-5.0	-11.0	.	.
CC1CCN(C(=O)c2cc(S(=O)(=O)N3CCCCC3)c[nH]2)CC1	-11.8	-9.8	8.5	3.9	26.5*	5.8	5.0
O=C1c2ccccc2C(c2nnnn2-c2ccc3c(c2)OCCO3)N1Cc1ccc(F)cc1 (configuration not stated)	.	.	.	-3.9	.	.	.
Cc1cc(Cl)ccc1OCC(=O)N1CCCN(C(=O)COc2ccc(Cl)cc2C)CC1	-16.3	-20.8	27.1	0.8	26.9*	12.5	20.0
CCC(C)Sc1nc2c(c(=O)[nH]1)C(c1cccs1)C1=C(CCCC1=O)N2 (configuration not stated)	-26.4	-3.4	17.6	-4.7	31.9*	25.0*	29.8*
CCn1c(CNc2ccc(Cl)cc2)nnc1SCCN1CCCCC1	-24.9	-22.4	18.6	-5.1	.	.	14.6
O=C(Oc1ccc(C(=S)N2CCC(O)CC2)cc1)c1ccc(Cl)cc1	-16.1	-0.9	0.5	-4.8	25.5*	34.2*	38.0*
CC(=O)c1ccc(N2CCN(CC(O)COC(c3ccccc3)c3ccccc3)CC2)cc1 (configuration not stated)	-24.6	-16.6	3.5	-8.0	27.2*	35.0*	34.4*
Cc1ccc(NC(=O)CSc2nnc(-c3ccncc3)n2C)cc1C	-4.2	-5.8	14.1	-3.7	83.1*	-7.5	1.4
O=C(N/N=C/c1ccc2nccnc2c1)c1ccc(Br)cc1	-12.9	-23.3	21.0	2.1	-4.1	.	.
CC(C)NS(=O)(=O)c1ccc(NC(=O)C(C)Oc2ccc(C(=O)c3ccccc3)cc2)cc1 (configuration not stated)	93.3*	68.3*	4.6	1.6	90.9*	91.5*	95.9*
COc1ccc(CN(CCC(c2ccccc2)C2CCOC(C)(C)C2)C(C)=O)cc1 (configuration not stated)	-19.6	-18.7	9.5	-6.7	23.7*	4.6	26.2*
CCOC(=O)N/N=C\c1ccc(C)s1	3.3	0.4	15.3	-3.3	2.5	.	.
O=C(COC(=O)c1ccc(O)cc1)NC(=O)NCc1ccccc1	-0.1	-10.7	1.3	-7.9	.	.	.
CCOc1ccc(N/C(=N/c2nc(C)cc(C)n2)NC(=O)CC)cc1	-19.0	-15.9	2.7	-1.5	21.1*	0.8	7.5
O=C(NCCc1ccccc1)C1CCN(Cc2cccc3ccccc23)CC1	3.0	-13.7	2.2	-11.4	28.3*	4.2	9.9
O=C(NCCc1ccccc1)C1CCN(C2CCN(Cc3ccco3)CC2)CC1	-0.3	8.3	14.1	-1.7	-21.4	.	.
Cc1ccc(OCCn2cc(C(=S)N3CCCC3)c3ccccc32)cc1C	-9.9	-14.4	-1.7	1.2	27.3*	29.1*	67.7*
Cc1ccc2c(c1)N(C(=O)CCC(=O)N1CCN(c3ccccn3)CC1)CC(C)O2 (configuration not stated)	-14.5	-10.9	6.0	.	30.8*	6.2	4.8
O=C(O)Cc1csc(-c2ccccc2)n1	-16.9	-13.1	9.9	1.7	-11.5	.	.
SMILES	OX1R antag-1	CHO parental Ca	OX1R antag-2	GalR3 antag	GPR7 antagonist	GPR7 antag cf	MCHR1 antagonist
NC(=Nc1ccccc1)Nc1ccccc1	34.6	41.6*	5.5	-8.9	101.0*	98.1*	108.0*
Cc1cc(Br)cn2c(Cc3cccc(Cl)c3)c(C3CCCCC3)nc12	.	.	.	-4.2	.	.	.
CC(=O)c1ccc(N2CCN(C(=O)c3cc4c(s3)CCCC4)CC2)cc1	-20.1	-9.8	6.8	-4.2	26.0*	30.3*	61.0*
CCc1cc(C(=O)OCC(=O)NCCc2ccccc2)sc1C	.	.	.	-7.0	.	.	.
CC(C)NS(=O)(=O)c1ccc(CCC(=O)N2CCCCC2)cc1	-24.0	13.4	7.0	5.6	22.5*	-12.3	2.1
COc1ccc(NC(=O)COC(=O)C2COc3ccccc3O2)cc1OC (configuration not stated)	.	.	.	-6.5	.	.	.
COc1ccc(-n2c(=S)[nH]c3cc(C(=O)NCc4ccccc4OC)ccc3c2=O)c(OC)c1	7.9	1.8	9.2	-2.2	25.5*	38.2*	39.4*
Cc1nonc1C(=O)N1CCCC(Nc2ccc(C(C)C)cc2)C1 (configuration not stated)	-12.7	-12.7	26.3	-1.2	24.6*	5.4	26.2*
Cc1ccc(C(=O)OCC(=O)NCc2ccccc2)s1	.	.	.	-7.5	.	.	.
Cc1cc2c(cc(C(=O)N3CCC(C(=O)N4CCCC4)CC3)n2Cc2c(F)cccc2Cl)o1	-33.5	-2.8	2.0	.	27.0*	19.6	12.2
C[C@]1(O)CC(=O)C=C[C@H]1Nc1ccccc1	.	.	.	-6.5	.	.	.
Cc1ccc(S(=O)(=O)Nc2ccsc2C#N)cc1	-4.0	-13.8	3.2	-10.1	-5.5	.	.
N=c1ncn(C2OC(CO)C(O)C2O)c2nc(Br)[nH]c12 (configuration not stated)	.	.	.	-5.8	.	.	.
CC(C)Oc1ccc(C(CCN)C2CCCCC2)cc1 (configuration not stated)	-16.8	5.9	-5.1	-10.8	55.0*	48.8*	67.0*
CCC(c1nnnn1Cc1ccc(F)cc1)N1CCN(C2CCCCC2)CC1 (configuration not stated)	-2.5	-22.0	36.4	-3.0	45.8*	43.4*	29.0*
C[C@@H]1CN([C@H](C)CO)C(=O)c2ccccc2-c2ccccc2CO[C@@H]1CN(C)C(=O)Nc1ccccc1	.	.	.	-3.5	.	.	.
Nc1nc2c(ncn2[C@@H]2O[C@H](C(=O)N[C@H](Cc3ccccc3)C(=O)NCc3ccccc3)[C@@H](O)[C@H]2O)c(=O)[nH]1	.	.	.	-6.7	.	.	.
CC1CN(c2oc(COc3ccc(Cl)cc3Cl)nc2C#N)CC(C)O1 (configuration not stated)	-38.7	-19.2	13.2	-3.2	40.2*	23.9*	27.7*
CCOC(=O)N1CCN(C(=S)NC(C)(C)C)CC1	-3.1	-5.5	1.1	-2.6	21.2*	-4.0	-6.8
O=c1c(Cl)c(Cl)cnn1Cc1nnc(-c2ccccc2Br)o1	.	.	.	9.3	87.6*	89.4*	105.0*

Source: PubChem (The Scripps Research Institute Molecular Screening Center)
